Compounds with a hit are over-represented: about 2.9% of the library has one in this group of screens.
TRPC4 block: TRPC4 (mouse) channel inhibition; Q9QUQ5; HEK293 TRPC4beta/mu-opioid, DAMGO-evoked Fluo4 calcium flux; hits give low values; B-score at 10 µM; 300,000 compounds, 0.39% hits; AID 2247;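 active = B-score over 3 SD under the library average, no early fluorescence shift, positive overall ratio signal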
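Test system – stable TRPC4beta/mu-opioid receptor HEK293 cells · Probe or stimulus – DAMGO, a submaximal dose followed by a maximal one · Dosing – one concentration per compound · Signal – Fluo4 calcium fluorescence by kinetic imaging, 5 s 1 Hz baseline · Evaluation – per-well B score of integrated baseline-normalized Fluo4 ratio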
TRPC4 act: TRPC4 (mouse) channel activation; Q9QUQ5; HEK293 TRPC4beta/mu-opioid, Fluo4 calcium fluorescence; hits give high values; B-score at 10 µM; 310,000 compounds, 0.49% hits;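 active = B-score above 5 SD of library B-scores, and initial fluorescence ratio not above library mean plus 5 SD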;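 also: positive B-score marks a calcium rise read as TRPC4 activation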
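system = HEK293 cells stably co-expressing mouse TRPC4beta and mu-opioid receptor | schedule = Fluo4 dye loading 45 min at room temperature, 110 s recording | measure = B-scored integrated calcium fluorescence ratio | signal = Fluo4 calcium-sensitive dye fluorescence, kinetic, 1 Hz baseline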
TRPC6 act: mouse TRPC6 channel activation; AID 2550; Q61143; B-score at 10 µM; 310,000 compounds, 0.13% hits; HEK293-TRPC6 membrane potential dye fluorescence; hits give high values;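 active = B-score of the integrated fluorescence ratio above library mean plus 3 SD, and starting fluorescence ratio within library mean plus 5 SD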;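 also: higher score means more depolarization so channel activation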
TRPC6 inhibitor: blocks the mouse TRPC6 cation channel | Q61143 | HEK293-TRPC6, membrane potential dye, ACh-evoked depolarization; hits give low values | B-score at 10 µM | 310,000 compounds, 1.1% hits;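 active = B-score under library mean minus 3 SD, initial fluorescence not abnormally high, positive integrated signal ratio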;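 also: B-score derived from integrated fluorescence ratio over the kinetic read; more negative B-score means stronger inhibition of depolarization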
Kir21 inh: inhibitors of mouse Kir2.1 inward-rectifier potassium channel | HEK293-Kir2.1, FluxOR thallium flux fluorescence; hits give low values | B-score at 10 µM | 310,000 compounds, 0.85% hits;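 active = fluorescence ratio B-score at or below minus 3 SD of library scores, with starting-brightness B-score within 2 SD, cut at about -4.2 in these data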;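 also: channel flux triggered by added potassium and thallium sulfate stimulus; B-score of peak minus minimum fluorescence over baseline after thallium stimulus; more negative B-score means stronger Kir2.1 block with less thallium influx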
Target sequence (P35561 whole entry, looked up): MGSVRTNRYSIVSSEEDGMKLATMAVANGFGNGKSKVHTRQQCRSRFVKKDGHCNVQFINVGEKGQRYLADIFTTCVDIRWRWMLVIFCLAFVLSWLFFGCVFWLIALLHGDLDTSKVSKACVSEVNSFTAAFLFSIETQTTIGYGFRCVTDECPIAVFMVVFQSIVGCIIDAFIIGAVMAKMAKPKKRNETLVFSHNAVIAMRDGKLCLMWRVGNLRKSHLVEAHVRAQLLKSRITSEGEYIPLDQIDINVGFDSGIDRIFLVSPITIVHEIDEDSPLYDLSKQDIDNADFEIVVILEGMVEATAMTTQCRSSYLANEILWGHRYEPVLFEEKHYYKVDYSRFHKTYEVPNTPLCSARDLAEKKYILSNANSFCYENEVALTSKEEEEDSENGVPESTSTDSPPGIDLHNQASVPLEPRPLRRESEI
TRPC4 potent: allosterically enhances the mouse TRPC4 cation channel. Q9QUQ5. HEK293 TRPC4beta/mu-opioid, DAMGO EC20, Fluo-4 Ca2+ flux; hits give high values. B-score at 10 µM. 310,000 compounds, 0.42% hits. AID 2227;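 active = B-score of calcium response area above 5 SD of library B-scores, with initial fluorescence ratio within 5 SD of library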
A number is an active result; - = inactive; ! = not active in a repeat.

SMILES	TRPC4 block	TRPC4 act	TRPC6 act	TRPC6 inhibitor	Kir21 inh	TRPC4 potent
Clc1ccc2c(c1)-c1nnc(Br)n1-c1ccccc1S2	-6	-	-	-	-7.2	-
CCCCc1ccc(NC(=O)CSc2nnc(C)c(=O)n2N)cc1	-	-	-	-	-	24
CN1C(=O)C2(OCC(COc3ccc(Cl)cc3)O2)c2ccccc21 (stereo not given)	-	-	-	-	-	-
Cc1c(C)n(Cc2ccc(F)cc2)c2ccc(C(=O)NCCCN3CCOCC3)cc12	-	-	-	-	-4.82	-
CN(C)CC(=O)N1c2ccccc2Sc2ccc(Cl)cc21	-	-	-	-	-	-
CCCCCc1c(O)nc(SCCN(C)C)[nH]c1=O	-	93	-	-	-	-
Cc1ccc(C2=NS(=O)(=O)N(C)C(C(=O)NC3CCCCC3)=C2)cc1	-	-	-	-	-	-
O=C(c1ccncc1)N1c2ccccc2Sc2ccccc21	-	-	-	-	-	26
CCn1cc(CN2CCC(n3nccc3NC(=O)CCOc3ccccc3)CC2)c(C)n1	-	-	-	-	-	-
CN(C)C(CNC(=O)c1cccs1)c1cccnc1 (stereo not given)	-	-	-	-	-	-
Cc1cc(=O)n2nc(N3CCCC(C(=O)NCCCN4CC(C)CC(C)C4)C3)sc2n1 (stereo not given)	-	47	-	-	-	-
c1ccc(SCCOCCN2CCc3ccccc3C2)cc1	-	-	-	-	-5.4	-
CCC(=O)N(CC)C1=C(O)c2ccccc2C(=O)C1=O	-	-	-	-	-4.6	-
Nc1ccc(C23CC4CC(CC(CO)(C4)C2)C3)cc1	-	-	-	-	-	-
C=CCn1c(COc2ccccc2)nnc1SCc1ccc(C#N)cc1	-	-	-	-	-11	-
Cc1cc(C)c(OCCCNCc2ccccc2)c(Br)c1	-	-	-	-	-16	-
CN1CCCC(CC2Oc3ccccc3Sc3ccccc32)C1 (stereo not given)	-	-	-	-	-	-
COc1ccccc1-c1cc(C(F)(F)F)n2ncc(C(=O)N3CCc4ccccc4C3)c2n1	-	-	-	-	-	-
Cc1cc(C)n(-c2nc(SCC(=O)O)c3c4c(sc3n2)COC(C)(C)C4)n1	-	-	-	-	-	-
CCn1cc(CN2CCC(n3nccc3NC(=O)CCc3ccccc3)CC2)cn1	-	73	-	-	-	-
O=C(CSc1ccc(F)cc1)NCC1(N2CCOCC2)CCCCC1	-	-	-	-	-	-
CC(C)C(=O)Nc1c2c(nn1-c1ccc([N+](=O)[O-])cc1)CS(=O)(=O)C2	-	-	-	-	-	-
O=C(Nc1cc(Cl)ccc1O)C1CC(c2ccccc2Cl)=NO1 (stereo not given)	-	-	-	-	-	-
OCc1cn(-c2ccccc2)nc1-c1ccc2c(c1)OCCO2	-	-	-	-	-	-
COc1cccc(Nc2ccc(C(=O)O)cc2[N+](=O)[O-])c1	-	-	-	-	-	-
SMILES	TRPC4 block	TRPC4 act	TRPC6 act	TRPC6 inhibitor	Kir21 inh	TRPC4 potent
COC(=O)c1ccc(CN2CCC(n3nccc3NC(=O)C3CC3)CC2)cc1	-	-	-	-	-	-
Cn1c(-c2ccc3c(c2)OCO3)cnc1NC(=O)CCC(=O)NCCc1ccccc1	-	-	-	-	-	-
CN(C)CCCn1c(SCC(=O)N2c3ccccc3Sc3ccccc32)nc2ccccc2c1=O	-	-	-	-	-5.2	-
CN1CCN(C(=O)c2ccc(Cn3cc(Cl)cn3)o2)CC1	-	-	-	-	-	-
Cc1nn(-c2ccccc2)c(Cl)c1CN(C(=O)CCl)c1ccc(Cl)cc1	-7	-	-	-	-	-
COC(CNC(=O)[C@H](Cc1ccccc1)N1Cc2ccccc2C1=O)OC	-	-	-	-	-	-
CCn1c2ccccc2c2cc(Nc3cc(C)nc4ncnn34)ccc21	-	-	-	-	-7.6	-
CCN1C(=O)CSC1=Nc1ccc(Cl)c(Cl)c1	-6	-	-	-	-	-
O=S(=O)(NC1CCCCC1Oc1ccccc1)c1ccccc1 (stereo not given)	-	-	-	-	-5.4	-
O=C(Nc1ccncc1Cl)c1ccncc1	-	-	-	-	-	-
O=C(Nc1nnc(-c2ccccc2Cl)o1)c1nc2ccccc2s1	-	185	-	-	-	-
Cc1ccc(C)c(NC(=O)C2CCCN2S(=O)(=O)c2ccc3c(c2)n(C)c(=O)c(=O)n3C)c1 (stereo not given)	-	-	-	-	-	-
COc1ccc(C2=C(CN(C)C)C(c3ccccc3)c3ccccc3O2)cc1 (stereo not given)	-	-	-	-	-5.16!	-
Cc1cc(C)c2sc(N(CCN(C)C)C(=O)c3c(F)cccc3F)nc2c1	-	-	-	-	-	-
COCCNC(=O)/C(C#N)=C/c1ccccc1Br	-	-	-	-	-	13
CCOC(=O)[C@@H]1[C@H]2COc3ccccc3[C@H]2N2C(=O)N(c3ccc(Cl)cc3)C(=O)[C@@]12C	-	-	-	-	-	-
CCOc1ccc(Br)cc1S(=O)(=O)N1CCSC1	-	-	-	-	-4.95	-
CCCCCCc1ccc(N2C[C@H](Cc3ccccc3)[C@@H](CC(=O)NCc3ccc(OC)cc3)C2=O)cc1	-	-	-	-	-	-
CCN(CC)S(=O)(=O)c1cc(C(=O)Nc2cc(C)[nH]n2)ccc1Cl	-	-	-	-	-	-
Cc1cccc(CS(=O)(=O)c2ncc(Cl)c(C(=O)Nc3c(C)cccc3C)n2)c1	-	-	-	-	-12	-
CCCN1CCC(NC(=O)Cc2ccc(C)cc2)CC1	-	62	-	-	-	10
COCCCNCCOc1ccc(C(C)(C)c2ccccc2)cc1	-	-	-	-	-13.1	-
C=CCNC(=O)CC1C(=O)NCCN1Cc1ccc(-c2ccccc2)cc1 (stereo not given)	-	-	-	-	-	-
COc1ccccc1Nc1nnc(SCC(=O)N2CCCC2)s1	-	-	-	-	-	-
O=C(CSc1ncccn1)N1CCN(C(=O)CSc2ncccn2)CC1	-	-	-	-	-	-
OCC1(CCc2ccccc2)CCN(Cc2ccccc2Cl)CC1	-	69	-	-	-	-
COc1ccc(CC(=O)NC2CCSc3ccccc32)c(OC)c1 (stereo not given)	-	-	-	-	-5.9	-
COC(=O)NCC(c1cccnc1)N1CCN(c2ccccc2F)CC1 (stereo not given)	-	-	-	-	-	-
Cc1ccc(NS(=O)(=O)c2ccc(NS(=O)(=O)c3cccs3)cc2)cc1	-	-	-	-	-	16

From PubChem BioAssay
